Data set [1] in a line: Metabolic stability in human serum assessed as full length product remaining after 10 mins by HPLC. It counts as ADME, cell-free. The settings on record: read-out: Stability. The method in brief:
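About 0.5 A260 units compound in 1% human serum in PBS, 37 °C; aliquot taken at 10 min, analysed by anion-exchange HPLC for percent intact full-length product.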

In data set [2] the target is Toll-like receptor 3 (Homo sapiens) (UniProt O15455). The experiment in a line: Activation of human TLR3 expressed in HEK293 assessed as induction of NF-kappaB activity reporter gene assay. It counts as cell-based.
The species named for a further data set is Homo sapiens. The experiment in a line: Ratio of human TLR7 activity to human TLR8 activity. The method in brief: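 TLR7/TLR8 ratio computed from fold NF-κB (SEAP reporter) activation in HEK293 cells stably expressing human TLR7 versus TLR8, compounds at 50 μg/mL, 18 h exposure; representative of three independent experiments.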
The target in data set [3] is T1, Toll-like receptor 7 (Homo sapiens) (UniProt Q9NYK1).
T1 sequence (whole entry): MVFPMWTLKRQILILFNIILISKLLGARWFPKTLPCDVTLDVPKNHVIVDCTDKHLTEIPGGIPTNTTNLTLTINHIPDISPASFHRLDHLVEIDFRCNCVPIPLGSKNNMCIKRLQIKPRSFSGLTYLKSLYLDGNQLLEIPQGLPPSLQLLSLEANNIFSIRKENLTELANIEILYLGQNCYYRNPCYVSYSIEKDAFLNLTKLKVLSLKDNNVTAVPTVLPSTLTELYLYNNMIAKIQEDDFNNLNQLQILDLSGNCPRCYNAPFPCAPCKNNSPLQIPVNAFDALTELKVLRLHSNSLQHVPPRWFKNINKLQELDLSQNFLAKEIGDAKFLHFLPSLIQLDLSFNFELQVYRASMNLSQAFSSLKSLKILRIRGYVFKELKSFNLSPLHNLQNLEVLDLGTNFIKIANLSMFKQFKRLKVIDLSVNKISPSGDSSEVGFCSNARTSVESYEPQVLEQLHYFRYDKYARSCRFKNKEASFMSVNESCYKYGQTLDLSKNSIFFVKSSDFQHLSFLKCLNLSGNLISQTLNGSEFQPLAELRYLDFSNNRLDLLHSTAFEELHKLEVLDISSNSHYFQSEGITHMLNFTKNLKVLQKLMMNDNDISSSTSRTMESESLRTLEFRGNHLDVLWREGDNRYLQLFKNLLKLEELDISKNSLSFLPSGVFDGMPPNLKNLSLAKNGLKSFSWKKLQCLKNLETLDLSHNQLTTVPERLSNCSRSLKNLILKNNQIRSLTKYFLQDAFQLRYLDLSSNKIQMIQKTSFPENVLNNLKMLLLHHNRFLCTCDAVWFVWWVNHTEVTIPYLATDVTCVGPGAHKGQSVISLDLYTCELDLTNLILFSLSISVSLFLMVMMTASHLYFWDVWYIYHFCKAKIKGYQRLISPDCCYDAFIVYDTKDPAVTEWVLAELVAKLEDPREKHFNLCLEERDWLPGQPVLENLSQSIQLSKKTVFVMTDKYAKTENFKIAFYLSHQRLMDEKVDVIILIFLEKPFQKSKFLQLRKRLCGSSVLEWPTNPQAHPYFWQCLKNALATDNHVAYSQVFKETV
The experiment in a line: Activation of human TLR7 expressed in HEK293XL assessed as fold induction of NF-kappaB activity at 50 ug/ml after 18 hrs by reporter gene assay relative to control. Summed up:
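HEK293 cells stably expressing human TLR7 or TLR8, transiently transfected with SEAP reporter plasmid; medium replaced, SIMRA compounds added, 18 h incubation. Supernatant SEAP measured by QuantiBlue; expressed as fold increase in NF-κB activity over PBS control. Tabulated data at 50 μg/mL, representative of three independent experiments.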
A general note: A reporter such as luciferase makes a cellular process visible.

Structures are written as SMILES. Active and inactive are the calls of the source. The rule behind the calls is not given here.

Chain of Toll-like receptor 3 (Homo sapiens) (O15455 whole entry): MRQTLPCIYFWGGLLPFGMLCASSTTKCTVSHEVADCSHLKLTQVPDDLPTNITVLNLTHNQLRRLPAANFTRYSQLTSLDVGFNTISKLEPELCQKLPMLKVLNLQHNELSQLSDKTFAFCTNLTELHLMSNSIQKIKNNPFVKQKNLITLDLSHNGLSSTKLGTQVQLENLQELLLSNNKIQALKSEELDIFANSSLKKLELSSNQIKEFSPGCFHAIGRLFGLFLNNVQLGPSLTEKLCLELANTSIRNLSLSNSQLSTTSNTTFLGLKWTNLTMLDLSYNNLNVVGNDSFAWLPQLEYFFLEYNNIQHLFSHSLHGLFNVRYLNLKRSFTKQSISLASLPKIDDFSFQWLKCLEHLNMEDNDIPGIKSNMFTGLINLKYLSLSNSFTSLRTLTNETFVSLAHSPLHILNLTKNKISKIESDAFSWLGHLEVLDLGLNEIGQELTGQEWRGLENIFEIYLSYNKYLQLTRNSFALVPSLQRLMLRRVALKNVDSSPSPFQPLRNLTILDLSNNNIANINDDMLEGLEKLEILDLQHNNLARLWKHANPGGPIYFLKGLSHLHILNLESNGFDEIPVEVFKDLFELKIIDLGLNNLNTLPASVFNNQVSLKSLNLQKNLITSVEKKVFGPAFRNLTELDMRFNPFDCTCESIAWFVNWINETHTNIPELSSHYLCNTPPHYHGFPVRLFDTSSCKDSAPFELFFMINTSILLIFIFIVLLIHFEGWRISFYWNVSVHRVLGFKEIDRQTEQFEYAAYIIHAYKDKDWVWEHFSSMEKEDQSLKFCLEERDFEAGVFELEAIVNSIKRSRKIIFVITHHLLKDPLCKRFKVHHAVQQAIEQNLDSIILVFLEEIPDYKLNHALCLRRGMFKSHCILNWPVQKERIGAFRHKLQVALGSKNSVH

Turning to `Nc1ccn([C@@H]2O[C@H](CO)[C@@H](OP(=O)(S)OC[C@H]3O[C@@H](n4ccc(=O)[nH]c4=O)[C@H](O)[C@@H]3OP(=O)(S)OC[C@H]3O[C@@H](n4ccc5c(=O)[nH]c(N)nc54)[C@H](O)[C@@H]3OP(=O)(S)OC[C@H]3O[C@@H](n4cnc5c(N)ncnc54)[C@H](O)[C@@H]3OP(=O)(S)OC[C@H]3O[C@@H](n4ccc5c(=O)[nH]c(N)nc54)[C@H](O)[C@@H]3OP(=O)(S)OC[C@H]3O[C@@H](n4cnc5c(N)ncnc54)[C@H](O)[C@@H]3OP(=O)(S)OC[C@H]3O[C@@H](n4cnc5c(N)ncnc54)[C@H](O)[C@@H]3OP(=O)(S)OC[C@H]3O[C@@H](n4ccc5c(=O)[nH]c(N)nc54)[C@H](O)[C@@H]3OP(=O)(S)OC[C@H]3O[C@@H](n4ccc(N)nc4=O)[C@H](O)[C@@H]3OP(=O)(S)OC[C@H]3O[C@@H](n4ccc(=O)[nH]c4=O)[C@H](O)[C@@H]3OP(=O)(S)OC[C@H]3O[C@@H](n4ccc(=O)[nH]c4=O)[C@H](O)[C@@H]3OP(=O)(S)OCC(O)COP(=O)(S)O[C@H]3[C@@H](O)[C@H](n4ccc(=O)[nH]c4=O)O[C@@H]3COP(=O)(S)O[C@H]3[C@@H](O)[C@H](n4ccc(=O)[nH]c4=O)O[C@@H]3COP(=O)(S)O[C@H]3[C@@H](O)[C@H](n4ccc(N)nc4=O)O[C@@H]3COP(=O)(S)O[C@H]3[C@@H](O)[C@H](n4ccc5c(=O)[nH]c(N)nc54)O[C@@H]3COP(=O)(S)O[C@H]3[C@@H](O)[C@H](n4cnc5c(N)ncnc54)O[C@@H]3COP(=O)(S)O[C@H]3[C@@H](O)[C@H](n4cnc5c(N)ncnc54)O[C@@H]3COP(=O)(S)O[C@H]3[C@@H](O)[C@H](n4ccc5c(=O)[nH]c(N)nc54)O[C@@H]3COP(=O)(S)O[C@H]3[C@@H](O)[C@H](n4cnc5c(N)ncnc54)O[C@@H]3COP(=O)(S)O[C@H]3[C@@H](O)[C@H](n4ccc5c(=O)[nH]c(N)nc54)O[C@@H]3COP(=O)(S)O[C@H]3[C@@H](O)[C@H](n4ccc(=O)[nH]c4=O)O[C@@H]3COP(=O)(S)O[C@H]3[C@@H](O)[C@H](n4ccc(N)nc4=O)O[C@@H]3CO)[C@H]2O)c(=O)n1` (some centres not stated), the remaining at 10 min in data set [1] came to 72%. Besides, in data set [2], the result was inactive. Further, in the data set listed under Homo sapiens, the Ratio was found to be 69. Moreover, the fold change (FC) in data set [3] is 27.6.

On to `Nc1ccn([C@@H]2O[C@H](COP(=O)(S)O[C@H]3[C@@H](O)[C@H](n4cnc5c(N)ncnc54)O[C@@H]3CO)[C@@H](OP(=O)(S)OC[C@H]3O[C@@H](n4ccc5c(=O)[nH]c(N)nc54)[C@H](O)[C@@H]3OP(=O)(S)OC[C@H]3O[C@@H](n4ccc(=O)[nH]c4=O)[C@H](O)[C@@H]3OP(=O)(S)OC[C@H]3O[C@@H](n4ccc5c(=O)[nH]c(N)nc54)[C@H](O)[C@@H]3OP(=O)(S)OC[C@H]3O[C@@H](n4cnc5c(N)nc(N)nc54)[C@H](O)[C@@H]3OP(=O)(S)OC[C@H]3O[C@@H](n4cnc5c(N)ncnc54)[C@H](O)[C@@H]3OP(=O)(S)OC[C@H]3O[C@@H](n4ccc5c(=O)[nH]c(N)nc54)[C@H](O)[C@@H]3OP(=O)(S)OC[C@H]3O[C@@H](n4ccc(N)nc4=O)[C@H](O)[C@@H]3OP(=O)(S)OC[C@H]3O[C@@H](n4ccc(=O)[nH]c4=O)[C@H](O)[C@@H]3OP(=O)(S)OC[C@H]3O[C@@H](n4ccc(=O)[nH]c4=O)[C@H](O)[C@@H]3OP(=O)(S)OCC(O)COP(=O)(S)O[C@H]3[C@@H](O)[C@H](n4ccc(=O)[nH]c4=O)O[C@@H]3COP(=O)(S)O[C@H]3[C@@H](O)[C@H](n4ccc(=O)[nH]c4=O)O[C@@H]3COP(=O)(S)O[C@H]3[C@@H](O)[C@H](n4ccc(N)nc4=O)O[C@@H]3COP(=O)(S)O[C@H]3[C@@H](O)[C@H](n4ccc5c(=O)[nH]c(N)nc54)O[C@@H]3COP(=O)(S)O[C@H]3[C@@H](O)[C@H](n4cnc5c(N)nc(N)nc54)O[C@@H]3COP(=O)(S)O[C@H]3[C@@H](O)[C@H](n4cnc5c(N)nc(N)nc54)O[C@@H]3COP(=O)(S)O[C@H]3[C@@H](O)[C@H](n4ccc5c(=O)[nH]c(N)nc54)O[C@@H]3COP(=O)(S)O[C@H]3[C@@H](O)[C@H](n4ccc(=O)[nH]c4=O)O[C@@H]3COP(=O)(S)O[C@H]3[C@@H](O)[C@H](n4ccc5c(=O)[nH]c(N)nc54)O[C@@H]3COP(=O)(S)O[C@H]3[C@@H](O)[C@H](n4ccc(N)nc4=O)O[C@@H]3COP(=O)(S)O[C@H]3[C@@H](O)[C@H](n4cnc5c(N)ncnc54)O[C@@H]3CO)[C@H]2O)c(=O)n1` (some centres not stated), for which the remaining at 10 min in data set [1] was determined as 74%. For the same molecule, the outcome in data set [2] was inactive. Also, in the data set listed under Homo sapiens, the Ratio is 13.4. In addition, in data set [3], the fold change (FC) turned out to be 26.8.

With `Nc1ccn([C@@H]2O[C@H](COP(=O)(S)O[C@H]3[C@@H](O)[C@H](n4cnc5c(N)ncnc54)O[C@@H]3COP(=O)(S)O[C@H]3[C@@H](O)[C@H](n4cnc5c(N)ncnc54)O[C@@H]3CO)[C@@H](OP(=O)(S)OC[C@H]3O[C@@H](n4ccc(=O)[nH]c4=O)[C@H](O)[C@@H]3OP(=O)(S)OC[C@H]3O[C@@H](n4ccc5c(=O)[nH]c(N)nc54)[C@H](O)[C@@H]3OP(=O)(S)OC[C@H]3O[C@@H](n4cnc5c(N)ncnc54)[C@H](O)[C@@H]3OP(=O)(S)OC[C@H]3O[C@@H](n4cnc5c(N)ncnc54)[C@H](O)[C@@H]3OP(=O)(S)OC[C@H]3O[C@@H](n4ccc5c(=O)[nH]c(N)nc54)[C@H](O)[C@@H]3OP(=O)(S)OC[C@H]3O[C@@H](n4ccc(N)nc4=O)[C@H](O)[C@@H]3OP(=O)(S)OC[C@H]3O[C@@H](n4ccc(=O)[nH]c4=O)[C@H](O)[C@@H]3OP(=O)(S)OC[C@H]3O[C@@H](n4ccc(=O)[nH]c4=O)[C@H](O)[C@@H]3OP(=O)(S)OCC(O)COP(=O)(S)O[C@H]3[C@@H](O)[C@H](n4ccc(=O)[nH]c4=O)O[C@@H]3COP(=O)(S)O[C@H]3[C@@H](O)[C@H](n4ccc(=O)[nH]c4=O)O[C@@H]3COP(=O)(S)O[C@H]3[C@@H](O)[C@H](n4ccc(N)nc4=O)O[C@@H]3COP(=O)(S)O[C@H]3[C@@H](O)[C@H](n4ccc5c(=O)[nH]c(N)nc54)O[C@@H]3COP(=O)(S)O[C@H]3[C@@H](O)[C@H](n4cnc5c(N)ncnc54)O[C@@H]3COP(=O)(S)O[C@H]3[C@@H](O)[C@H](n4cnc5c(N)ncnc54)O[C@@H]3COP(=O)(S)O[C@H]3[C@@H](O)[C@H](n4ccc5c(=O)[nH]c(N)nc54)O[C@@H]3COP(=O)(S)O[C@H]3[C@@H](O)[C@H](n4ccc(=O)[nH]c4=O)O[C@@H]3COP(=O)(S)O[C@H]3[C@@H](O)[C@H](n4ccc(N)nc4=O)O[C@@H]3COP(=O)(S)O[C@H]3[C@@H](O)[C@H](n4cnc5c(N)ncnc54)O[C@@H]3COP(=O)(S)O[C@H]3[C@@H](O)[C@H](n4cnc5c(N)ncnc54)O[C@@H]3CO)[C@H]2O)c(=O)n1` (some centres not stated), the remaining at 10 min in data set [1] was determined as 77%. For the same molecule, the result in data set [2] was inactive. For the same molecule, in the data set listed under Homo sapiens, the Ratio amounted to 29.5. Moreover, the fold change (FC) in data set [3] was 29.5.

For the origin of these results see ChEMBL document CHEMBL1154352, “Toll-like receptor 7 selective synthetic oligoribonucleotide agonists: synthesis and structure-activity relationship studies” (J Med Chem, 2009).
